In ChEMBL document CHEMBL5247576, “Modulation of autophagy by the novel mitochondrial complex I inhibitor Authipyrin” (Bioorg Med Chem, 2019) one finds inhibition and IC50 data, which are given here for 1 compound.

Activity calls are given as the source filed them. No cut-off for these calls is given here.

For orientation: inhibition means the share of the control response that was lost under treatment. For orientation: IC50 means the concentration at which inhibition is half-maximal.

Test [1] deals with MCF7. The test is described as follows: Inhibition of starvation-induced autophagy in human MCF7 cells assessed as reduction of LC3-II lipidation at 1 uM in presence of chloroquine by immunoblotting analysis. In kind it is functional, cell-based. The method in brief: (§1)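 Cells were starved in EBSS for the indicated times, with or without chloroquine (50 μM) and compound (1 μM). Cells were then lysed and LC3 lipidation was assessed by immunoblot. n = 3.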
(In general: Immunoblotting shows a protein as a band on a membrane.)

In a further test the test system is HeLa. Briefly: Inhibition of starvation-induced autophagy in human HeLa cells assessed as reduction of LC3-II lipidation at 1 uM in presence of chloroquine by immunoblotting analysis. In kind it is functional, cell-based. In a few lines: as §1
The subject of another test is HEK-293T. The test is described as follows: Inhibition of starvation-induced autophagy in human HEK293T cells assessed as reduction of LC3-II lipidation at 1 uM in presence of chloroquine by immunoblotting analysis. The test is classed as functional, cell-based. In a few lines:
as §1

Test [2] can be described thus: Inhibition of rapamycin-induced autophagy in human MCF7 cells expressing eGFP-tagged LC3 incubated for 3 hrs in presence of chloroquine by Hoechst staining based fluorescence microscopic analysis. In kind it is functional, cell-based.
The target in test [3] is T1, Inactive tyrosine-protein kinase PEAK1 (Homo sapiens, UniProt Q9H792). Briefly: Inhibition of PEAK1 (unknown origin) at 1 uM relative to control. The method in brief:
(§2)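 Single-point kinase profiling run at 1 μM compound against a full kinase panel. Values are percent inhibition of kinase activity.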

Test [4] addresses Cyclin-dependent kinase 19 (Homo sapiens) (UniProt Q9BWU1). The test is described as follows: Inhibition of GST-tagged human recombinant CDK11 (1 to 795 residues) expressed in baculovirus expression system at 1 uM relative to control. In a few lines: as §2
The subject of test [5] is T2, Discoidin domain-containing receptor 2 (Homo sapiens), Q16832 [N456S].
T2 sequence (whole entry): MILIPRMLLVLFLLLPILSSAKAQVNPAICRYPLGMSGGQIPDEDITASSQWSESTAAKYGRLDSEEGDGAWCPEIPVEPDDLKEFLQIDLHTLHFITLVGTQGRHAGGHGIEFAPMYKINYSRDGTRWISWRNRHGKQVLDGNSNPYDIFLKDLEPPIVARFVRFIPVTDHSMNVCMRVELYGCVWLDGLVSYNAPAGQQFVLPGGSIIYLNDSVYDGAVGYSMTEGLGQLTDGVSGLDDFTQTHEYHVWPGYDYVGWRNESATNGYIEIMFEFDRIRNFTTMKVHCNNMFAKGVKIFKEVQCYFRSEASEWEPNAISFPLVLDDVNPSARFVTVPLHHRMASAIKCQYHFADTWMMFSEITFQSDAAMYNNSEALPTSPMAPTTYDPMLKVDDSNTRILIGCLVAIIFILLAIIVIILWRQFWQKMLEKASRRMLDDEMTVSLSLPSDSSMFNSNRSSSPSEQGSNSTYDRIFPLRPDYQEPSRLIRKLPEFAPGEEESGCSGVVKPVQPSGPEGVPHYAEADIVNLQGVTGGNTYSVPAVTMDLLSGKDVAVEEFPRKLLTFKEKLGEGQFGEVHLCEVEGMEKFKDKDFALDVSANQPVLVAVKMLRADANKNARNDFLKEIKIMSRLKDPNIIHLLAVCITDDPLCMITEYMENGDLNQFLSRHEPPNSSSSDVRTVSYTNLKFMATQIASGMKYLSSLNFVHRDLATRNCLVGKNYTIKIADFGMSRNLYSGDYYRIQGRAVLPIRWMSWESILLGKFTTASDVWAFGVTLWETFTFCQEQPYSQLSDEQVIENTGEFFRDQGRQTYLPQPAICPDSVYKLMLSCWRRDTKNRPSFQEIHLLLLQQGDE
Briefly: Inhibition of GST/His-tagged human recombinant DDR2 N456S mutant (422 to 855 residues) expressed in baculovirus expression system at 1 uM relative to control. In a few lines: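 Single-point kinase panel (SelectScreen) run with the compound at 1 μM. Activity is reported as percent inhibition.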

For test [6], the target named is T3, Serine/threonine-protein kinase haspin (Homo sapiens) (UniProt Q8TF76).
T3 sequence (whole entry): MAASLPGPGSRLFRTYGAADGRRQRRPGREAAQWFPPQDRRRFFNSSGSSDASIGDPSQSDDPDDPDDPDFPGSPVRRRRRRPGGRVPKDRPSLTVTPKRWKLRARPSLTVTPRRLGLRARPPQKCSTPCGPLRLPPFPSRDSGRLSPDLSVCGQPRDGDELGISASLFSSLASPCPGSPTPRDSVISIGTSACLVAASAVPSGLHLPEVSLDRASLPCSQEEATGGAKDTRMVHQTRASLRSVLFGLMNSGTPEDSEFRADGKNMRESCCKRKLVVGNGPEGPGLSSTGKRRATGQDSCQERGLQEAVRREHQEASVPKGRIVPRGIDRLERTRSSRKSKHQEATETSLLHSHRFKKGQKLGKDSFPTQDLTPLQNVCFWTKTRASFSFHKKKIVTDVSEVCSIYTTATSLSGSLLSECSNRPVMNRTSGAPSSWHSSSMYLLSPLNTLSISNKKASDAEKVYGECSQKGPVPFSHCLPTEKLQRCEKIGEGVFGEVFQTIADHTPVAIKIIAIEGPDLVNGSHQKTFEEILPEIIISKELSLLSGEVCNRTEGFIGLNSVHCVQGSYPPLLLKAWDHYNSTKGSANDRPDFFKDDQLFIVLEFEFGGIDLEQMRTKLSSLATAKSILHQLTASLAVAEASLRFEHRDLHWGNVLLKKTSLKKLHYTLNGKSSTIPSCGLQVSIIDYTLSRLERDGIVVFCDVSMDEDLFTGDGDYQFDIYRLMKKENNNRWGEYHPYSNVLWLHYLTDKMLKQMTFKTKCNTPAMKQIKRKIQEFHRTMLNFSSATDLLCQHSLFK
Briefly: Inhibition of GST-tagged human recombinant haspin (471 to 798 residues) expressed in insect cells at 1 uM relative to control. The method in brief:
as §2

The target in test [7] is T1, Inactive tyrosine-protein kinase PEAK1. Briefly: Inhibition of PEAK1 (unknown origin) relative to control. Particulars: concentration not given here. The method in brief:
(§3)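 Follow-up on kinases showing more than 50% single-point inhibition. Each kinase was screened against decreasing compound concentrations, with a top concentration of 1 μM, to derive the IC50. Percent inhibition was also reported from this dose-response series.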

The target of test [8] is Cyclin-dependent kinase 19 (Homo sapiens) (UniProt Q9BWU1). Briefly: Inhibition of GST-tagged human recombinant CDK11 (1 to 795 residues) expressed in baculovirus expression system relative to control. As to conditions: concentration not given here. The method in brief: as §3
Chain of Cyclin-dependent kinase 19 (Homo sapiens) (Q9BWU1 whole entry, the tested form may be a part): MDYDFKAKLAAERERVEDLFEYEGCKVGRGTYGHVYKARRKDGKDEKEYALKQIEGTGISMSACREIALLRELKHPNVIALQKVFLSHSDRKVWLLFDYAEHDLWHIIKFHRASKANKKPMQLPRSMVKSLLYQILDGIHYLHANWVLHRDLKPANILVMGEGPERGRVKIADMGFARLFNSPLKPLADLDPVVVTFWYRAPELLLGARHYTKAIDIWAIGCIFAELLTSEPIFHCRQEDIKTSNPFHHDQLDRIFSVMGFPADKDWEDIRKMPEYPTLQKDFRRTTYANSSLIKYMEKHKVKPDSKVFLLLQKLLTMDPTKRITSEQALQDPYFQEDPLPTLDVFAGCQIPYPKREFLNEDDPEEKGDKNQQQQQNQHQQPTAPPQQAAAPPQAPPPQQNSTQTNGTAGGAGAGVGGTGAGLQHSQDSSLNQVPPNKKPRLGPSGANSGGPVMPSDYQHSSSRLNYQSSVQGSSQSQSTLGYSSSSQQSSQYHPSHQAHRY
Test [9] deals with T2, Discoidin domain-containing receptor 2 (Homo sapiens), Q16832 [N456S]. The test is described as follows: Inhibition of GST/His-tagged human recombinant DDR2 N456S mutant (422 to 855 residues) expressed in baculovirus expression system relative to control. Particulars: concentration not given here.
In test [10] the target is T3, Serine/threonine-protein kinase haspin (Homo sapiens). The test is described as follows: Inhibition of GST-tagged human recombinant haspin (471 to 798 residues) expressed in insect cells relative to control. Particulars: concentration not given here. The method in brief: as §3
Test [11] has as its target T1, Inactive tyrosine-protein kinase PEAK1. The test is described as follows: Inhibition of PEAK1 (unknown origin). In a few lines:
as §3

For test [12], the target named is Discoidin domain-containing receptor 2 (Homo sapiens, UniProt Q16832, N456S). Briefly: Inhibition of GST/His-tagged human recombinant DDR2 N456S mutant (422 to 855 residues) expressed in baculovirus expression system. The method in brief: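 Kinase profiling panel (SelectScreen). The kinase was tested against decreasing concentrations of the compound, starting at a highest concentration of 1 μM, and IC50 was derived from the dose-response.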

In test [13] the target is T4, Serine/threonine-protein kinase haspin (Homo sapiens, UniProt Q8TF76).
T4 sequence (Q8TF76 whole entry): T3 sequence (whole entry)
Briefly: Inhibition of GST-tagged human recombinant haspin (471 to 798 residues) expressed in insect cells. The method in brief:
as §3

The subject of test [14] is MCF7. The test is described as follows: Inhibition of mitochondrial complex I in human MCF7 cells expressing LC3 by Seahorse XF plasma membrane permeabilizer analysis. The test is classed as cell membranes. In a few lines: (§4)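 MCF7/LC3 cells were permeabilized with plasma membrane permeabilizer, then given DMSO, compound (1 μM) or a complex-specific control inhibitor together with that complex's substrates. Oligomycin and antimycin A injections followed. Oxygen consumption rate was read on a Seahorse XF analyzer. Data are mean ± SD, n = 3.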

Test [15] has as its system MCF7. The test is described as follows: Inhibition of mitochondrial complex II in human MCF7 cells expressing LC3 by Seahorse XF plasma membrane permeabilizer analysis. In kind it is cell membranes. In a few lines: as §4
Test [16] relates to MCF7. The test is described as follows: Inhibition of mitochondrial complex IV in human MCF7 cells expressing LC3 by Seahorse XF plasma membrane permeabilizer analysis. In kind it is cell membranes. The method in brief:
as §4

For another test, the species on record is Bos taurus. Briefly: Inhibition of NADH-Coenyme Q reductase in bovine heart mitochondria. As to conditions: dose 0.3-10 µM. The method in brief: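 Isolated bovine heart mitochondria were assayed for NADH-coenzyme Q reductase activity across a dose range of compound. Rotenone served as the control inhibitor. Data are mean ± SD, n = 2.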
Test [17] is described as follows: Inhibition of starvation-induced autophagy in human MCF7 cells expressing eGFP-tagged LC3 incubated for 3 hrs in presence of chloroquine by automated fluorescence microscopy.

T1 sequence (Q9H792 whole entry): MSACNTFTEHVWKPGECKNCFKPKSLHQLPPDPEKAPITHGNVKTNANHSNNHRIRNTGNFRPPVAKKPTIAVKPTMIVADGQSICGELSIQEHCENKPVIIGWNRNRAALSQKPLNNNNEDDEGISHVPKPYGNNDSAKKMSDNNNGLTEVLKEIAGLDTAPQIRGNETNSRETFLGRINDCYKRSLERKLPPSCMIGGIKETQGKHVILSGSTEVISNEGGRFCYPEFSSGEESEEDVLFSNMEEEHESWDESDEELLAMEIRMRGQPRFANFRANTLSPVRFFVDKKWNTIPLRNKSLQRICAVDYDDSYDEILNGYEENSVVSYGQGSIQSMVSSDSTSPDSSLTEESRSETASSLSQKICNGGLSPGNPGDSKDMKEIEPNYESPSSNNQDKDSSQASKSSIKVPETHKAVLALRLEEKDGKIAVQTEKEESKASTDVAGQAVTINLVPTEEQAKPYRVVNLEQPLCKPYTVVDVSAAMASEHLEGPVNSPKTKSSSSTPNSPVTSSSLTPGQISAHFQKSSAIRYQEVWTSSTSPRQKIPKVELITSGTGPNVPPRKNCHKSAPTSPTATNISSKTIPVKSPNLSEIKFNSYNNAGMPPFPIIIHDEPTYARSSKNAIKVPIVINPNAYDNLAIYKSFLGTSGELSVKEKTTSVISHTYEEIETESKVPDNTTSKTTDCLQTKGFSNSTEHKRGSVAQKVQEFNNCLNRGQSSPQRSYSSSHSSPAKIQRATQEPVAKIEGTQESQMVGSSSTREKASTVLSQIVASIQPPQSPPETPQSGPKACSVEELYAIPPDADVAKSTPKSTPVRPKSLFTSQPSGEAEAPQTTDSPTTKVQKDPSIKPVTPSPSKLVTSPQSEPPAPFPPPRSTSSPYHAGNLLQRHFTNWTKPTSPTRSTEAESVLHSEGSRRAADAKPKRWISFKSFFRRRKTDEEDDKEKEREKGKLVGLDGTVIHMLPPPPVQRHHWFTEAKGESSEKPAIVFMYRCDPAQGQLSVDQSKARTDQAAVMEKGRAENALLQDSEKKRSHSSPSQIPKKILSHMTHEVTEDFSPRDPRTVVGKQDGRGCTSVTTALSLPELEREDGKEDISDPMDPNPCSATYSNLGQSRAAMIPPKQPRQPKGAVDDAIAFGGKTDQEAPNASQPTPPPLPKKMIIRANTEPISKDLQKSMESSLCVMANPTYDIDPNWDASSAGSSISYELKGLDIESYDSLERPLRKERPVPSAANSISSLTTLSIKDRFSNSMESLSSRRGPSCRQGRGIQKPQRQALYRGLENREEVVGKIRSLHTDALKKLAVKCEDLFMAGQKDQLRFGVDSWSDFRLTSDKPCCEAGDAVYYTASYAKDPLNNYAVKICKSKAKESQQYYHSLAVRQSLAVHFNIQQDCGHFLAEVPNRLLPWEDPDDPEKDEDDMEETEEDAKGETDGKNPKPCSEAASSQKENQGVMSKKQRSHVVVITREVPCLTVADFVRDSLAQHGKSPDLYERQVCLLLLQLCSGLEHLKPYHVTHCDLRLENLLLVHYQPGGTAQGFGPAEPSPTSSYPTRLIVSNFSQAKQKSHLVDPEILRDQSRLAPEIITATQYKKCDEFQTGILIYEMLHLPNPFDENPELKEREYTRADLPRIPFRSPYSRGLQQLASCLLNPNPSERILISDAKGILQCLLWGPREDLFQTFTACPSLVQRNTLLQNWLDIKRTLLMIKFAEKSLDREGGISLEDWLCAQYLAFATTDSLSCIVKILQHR

Consider `O=C(c1ccc2c(c1)OCCO2)C1CCN(c2ncnc3sccc23)CC1`, for which the inhibition result with MCF7 [1], with HeLa, in the test with HEK-293T and in the test with MCF7 [14] was “Active” each time. In addition, the IC50 in test [2] is 180 nM; in [11], 620 nM; in test [12] it was over 1000 nM; in test [13], over 1000 nM; in [17], 20 nM. The inhibition in [3] amounted to 83%; in test [4] it was 70%; in [5], 58%; in [6] it was 51%; in test [7], 68%; in test [8], 47%. Moreover, the inhibition was 38% in test [9], 33% in [10] and “Dose-Dependent Effect” in the test listed under Bos taurus. Besides, the inhibition result in the test with MCF7 [15] and with MCF7 [16] was “inactive” each time.
